Results on 13 molecules are retold here after ChEMBL document CHEMBL1817552, “Isolation, identification, and biological evaluation of HIF-1-modulating compounds from Brazilian green propolis” (Bioorg Med Chem, 2011).

The source made the active and inactive calls. No cut-off for these calls is given here.

Data set [1] has as its system HCT-116. Description: Cytotoxicity against human HCT116 cells assessed as cell viability under normoxic condition at 100 uM after 24 hrs by MTT assay. In kind it is functional. In outline: (§1)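 HCT116 cells seeded at 6.0 × 10^3 cells/well in McCoy's 5A with 10% FBS and antibiotics, grown 24 h, then exposed to compound for 24 h under normoxia (20% O2) or hypoxia (1% O2, 94% N2, 5% CO2, 37 °C). MTT 0.5 mg/mL added for 4 h at 37 °C, cells lysed in DMSO, absorbance read at 570 nm. Final DMSO 1.0% (v/v).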
(In general: Tetrazolium dyes change colour on reduction, which living cells bring about.)

For data set [2], the system named is HEK293. Description: Modulation of HIF1 expressed in HEK293 cells assessed as luciferase activity under hypoxic condition at 50 uM after 24 hrs by luminometer analysis relative to hypoxic control. In kind it is cell-based. In outline:
(§2)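 HEK293 stable clone carrying a luciferase reporter driven by a 68-bp ENO1 hypoxia response element upstream of the SV40 promoter, seeded at 8 × 10^4 cells/well. After 24 h, compound added; 1 h later cells moved to 1% O2 hypoxia for 24 h. Luciferase read by luminometer, expressed as ratio to hypoxic control. Final DMSO 0.5%; triplicate wells.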

The nature of data set [3]: Solubility of the compound in dimethylsulfoxide. In kind it is physicochemical.
A short description of data set [4]: Antiangiogenic activity in 3-day-old embryonated chicken eggs at 300 ng/CAM measured on 7th embryonic day by CAM assay. Type of data set: functional, Gallus gallus, Egg.
In data set [5] the test system is HCT-116. Kind of data set: Cytotoxicity against human HCT116 cells assessed as cell viability under normoxic condition at 200 uM after 24 hrs by MTT assay. Type of data set: functional. The procedure, abridged:
as §1

Data set [6] has as its system HCT-116. Description: Cytotoxicity against human HCT116 cells assessed as cell viability under normoxic condition at 200 uM after 7 days by clonogenic assay. Type of data set: functional. In outline: (§3)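 HCT116 cells plated at 3.0 × 10^2 cells per dish and treated 24 h under normoxia (20% O2) or hypoxia (1% O2). On day 7 colonies were washed with PBS, fixed in methanol 30 min at room temperature, stained with Giemsa over 3 h, then counted.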

Data set [7] deals with T1, Hypoxia inducible factors; HIF-1-alpha, HIF-2-alpha (Homo sapiens) (UniProt Q16665+Q99814). Description: Inhibition of HIF1-dependent GLUT1 mRNA expression in human HCT116 cells under hypoxic condition at 50 uM after 24 hrs by RT-PCR analysis. In kind it is cell-based. The conditions noted are these: HCT-116. The procedure, abridged:
(§4)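 HCT116 cells seeded at 1 × 10^6 per dish in McCoy's 5A/10% FBS, grown 24 h, then treated 24 h under hypoxia (1% O2) or normoxia. Total RNA extracted directly after treatment. Real-time RT-PCR run as 95 °C 30 s, then 40 cycles of 95 °C 5 s and 60 °C 30 s. Normalized to 18S rRNA, relative expression by 2^-ΔΔCT; mean ± SD.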

The target of data set [8] is T1, Hypoxia inducible factors; HIF-1-alpha, HIF-2-alpha (Homo sapiens). Kind of data set: Inhibition of HIF1-dependent HK2 mRNA expression in human HCT116 cells under hypoxic condition at 50 uM after 24 hrs by RT-PCR analysis. Type of data set: cell-based. The conditions noted are these: HCT-116. The procedure, abridged: as §4
The subject of data set [9] is HCT-116. Kind of data set: Cytotoxicity against human HCT116 cells assessed as cell viability under hypoxic condition at 200 uM after 7 days by clonogenic assay. Type of data set: functional. In outline:
as §3

Data set [10] deals with T1, Hypoxia inducible factors; HIF-1-alpha, HIF-2-alpha (Homo sapiens). Description: Inhibition of HIF1-dependent VEGFA mRNA expression in human HCT116 cells under hypoxic condition at 50 uM after 24 hrs by RT-PCR analysis. Type of data set: cell-based. The following applies: HCT-116. The procedure, abridged:
as §4

The nature of data set [11]: Modulation of HIF1 expressed in HEK293 cells assessed as luciferase activity under hypoxic condition after 24 hrs by luminometer analysis. In kind it is cell-based. The following applies: HEK293, 24 h.
In data set [12] the test system is HCT-116. Kind of data set: Cytotoxicity against human HCT116 cells assessed as cell viability under hypoxic condition at 200 uM after 24 hrs by MTT assay. In kind it is functional. The procedure, abridged: as §1
For data set [13], the system named is HCT-116. Description: Inhibition of HIF1alpha expression in human HCT116 cells under hypoxic condition after 4 hrs by immunoblotting. In kind it is functional, cell-based. The procedure, abridged:
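HCT116 cells at 4 × 10^6 per dish, grown 24 h, then exposed 4 h under hypoxia (1% O2) or normoxia (20% O2). Lysed on ice in Tris/SDS/deoxycholate buffer with protease and phosphatase inhibitors; 120 µg protein per lane on 7% SDS-PAGE. Probed with mouse anti-human HIF-1α (1:500) and β-actin control; HRP secondary, chemiluminescence quantitation.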

Data set [14] concerns HCT-116. Kind of data set: Cytotoxicity against human HCT116 cells assessed as cell viability under normoxic condition at 50 uM after 24 hrs by MTT assay. Type of data set: functional.
The subject of data set [15] is HCT-116. Kind of data set: Cytotoxicity against human HCT116 cells assessed as cell viability under hypoxic condition at 50 uM after 24 hrs by MTT assay. In kind it is functional. In outline: as §1
Data set [16] concerns HCT-116. Description: Cytotoxicity against human HCT116 cells assessed as cell viability under hypoxic condition at 50 uM after 7 days by clonogenic assay. Type of data set: functional.
Data set [17] deals with HCT-116. Description: Cytotoxicity against human HCT116 cells assessed as cell viability under normoxic condition at 50 uM after 7 days by clonogenic assay. Type of data set: functional.
In data set [18] the test system is HCT-116. Kind of data set: Cytotoxicity against human HCT116 cells assessed as cell viability under normoxic condition after 24 hrs by MTT assay. Type of data set: functional, cell-based. The following applies: HCT-116, 24 h. In outline: as §1
Data set [19] deals with HEK293. Kind of data set: Modulation of HIF1 expressed in HEK293 cells assessed as luciferase activity under hypoxic condition at 30 uM after 24 hrs by luminometer analysis relative to hypoxic control. In kind it is cell-based. The procedure, abridged:
as §2

Consider `CC(C)(C)c1cc(/C=C/C(=O)O)cc(C(C)(C)C)c1O`, for which the Activity in the data set on HCT-116 [1] stood at 108.4%. The Ratio in the data set with HEK293 [2] was 0.77.

`C=C(C)[C@@H]1CC[C@]2(C)CC[C@]3(C)[C@H](CC[C@@H]4[C@@]5(C)CC[C@H](OC(=O)C[C@H](O)CCCCCCCCCCCCC)C(C)(C)[C@@H]5CC[C@]43C)[C@@H]12`: the solubility result in [3] was “Insoluble”.

With `COc1ccc(/C=C/C(=O)O)cc1CC=C(C)C`, the Activity in the data set on HCT-116 [1] turned out to be 95.7%. Also, in the data set on HEK293 [2], the Ratio was determined as 0.82.

Regarding `C=CCc1cc(/C=C/C(=O)O)ccc1O`, the Activity in the data set on HCT-116 [1] is 98.4%. Also, the Ratio in the data set on HEK293 [2] was determined as 0.9.

Consider `O=C(O)/C=C/c1ccc(OC(=O)CCc2ccccc2)cc1`, for which the Ratio in the data set with HEK293 [2] is 1.08.

For `CC(C)=CCc1cc(/C=C/C(=O)O)cc(CC=C(C)C)c1O` [ARTEPILLIN], the “inhibition (INH)” value in data set [4] is recorded as 80.9%. Also, the Activity in the data set on HCT-116 [5] was determined as 53.3%. Besides, in the data set on HEK293 [2], the Ratio is 1.09.

By IC50 is commonly meant the concentration that gives 50% inhibition. Consider `CC(C)=CCc1cc(/C=C/C(=O)O)ccc1OC(=O)CCc1ccccc1` [BACCHARIN], for which the Activity stood at 74.8% in the data set with HCT-116 [6], 58.2% in the data set on HCT-116 [5], 74% in the data set with HCT-116 [9] and 69.4% in the data set with HCT-116 [12]. Moreover, the inhibition result in data set [7], in data set [8] and in data set [10] was “Active” throughout. In addition, the “inhibition (INH)” value in data set [4] came to 83.2%. The IC50 in data set [11] was 77.4 µM. In addition, the Ratio with HEK293 [2] stood at 0.52. The inhibition entry in the data set on HCT-116 [13] is “Dose-dependent effect”.

For the molecule `COc1ccc(-c2oc3cc(O)c(OC)c(O)c3c(=O)c2O)cc1` [BETULETOL], in data set [4], the “inhibition (INH)” value is reported as 46.7%. Moreover, the Activity turned out to be 69% in the data set on HCT-116 [14], 86.8% with HCT-116 [15], 90.3% in the data set on HCT-116 [16] and 96.8% with HCT-116 [17].

For the molecule `O=C(O)/C=C/c1ccc(O)cc1` [COUMARIC ACID], the Activity in the data set on HCT-116 [1] is listed as 99.3%. Besides, the Ratio in the data set with HEK293 [2] worked out at 0.93.

As to `CC(C)=CCc1cc(/C=C/C(=O)O)ccc1O` [DRUPANIN], the Activity in the data set on HCT-116 [6] was 105.8%; in the data set with HCT-116 [5], 127.1%; with HCT-116 [9] it was 101.2%; with HCT-116 [12] it was 146%. For the same molecule, the inhibition result in data set [7], in [8] and in data set [10] was “Active” in each case. The “inhibition (INH)” value in data set [4] worked out at 84.3%. For the same molecule, the IC50 in [11] came to 25.6 µM. Also, the Ratio with HEK293 [2] stood at 0.36. Further, the inhibition entry in the data set on HCT-116 [13] is “Dose-dependent effect”.

As to `COc1ccc(-c2oc3cc(O)cc(O)c3c(=O)c2O)cc1` [KAEMPFERIDE], the “inhibition (INH)” value in data set [4] was found to be 39.5%. For the same molecule, the Activity with HCT-116 [14] is 102.5%; in the data set on HCT-116 [15], 173.3%; in the data set on HCT-116 [16], 87.6%; in the data set with HCT-116 [17], 79.9%.

As to `COC(=O)/C=C/c1ccc(OC)c(CC=C(C)C)c1` [PALICATIN B METHYL ETHER], in the data set with HCT-116 [18], the IC50 was determined as 37.6 µM. For the same molecule, the Ratio with HEK293 [19] worked out at 1.17.

For the molecule `COC(=O)/C=C/c1ccc(O)c(CC=C(C)C)c1` [PLICATIN B], in the data set on HCT-116 [18], the IC50 came out at 10.6 µM.
